Assay results taken from ChEMBL document CHEMBL4706706, “Structure-activity relationship and mechanistic studies for a series of cinnamyl hydroxamate histone deacetylase inhibitors” (Bioorg Med Chem, 2021).
Active and inactive are the calls of the source. The calls are words filed in the database; no cut-off is given here.

Experiments:
MCF7 = test: Cytotoxicity against human MCF7 cells assessed as reduction in cell viability measured after 72 hrs by MTT assay; type: functional, cell-based; conditions: MCF7, 72 h
Jurkat [1] = test: Cytotoxicity against human Jurkat cells assessed as reduction in cell viability measured after 48 hrs MTT assay; type: functional, cell-based
Jurkat [2] = test: Cytotoxicity against human Jurkat cells assessed as reduction in cell viability measured after 24 hrs MTT assay; type: functional, cell-based
Jurkat [3] = test: Cytotoxicity against human Jurkat cells assessed as reduction in cell viability measured after 72 hrs by MTT assay; type: functional, cell-based
[4] = Cytotoxicity against human HS5 cells assessed as reduction in cell viability measured after 72 hrs by MTT assay; type: ADME, cell-based; conditions: HS5, 72 h
NAMALVA [5] = test: Cytotoxicity against human NAMALVA cells assessed as reduction in cell viability measured after 72 hrs by MTT assay; type: functional, cell-based
[6] = Selectivity ratio of IC50 for human HCT-116 cells to IC50 for human Jurkat cells; type: functional
[7] = Selectivity index, ratio of IC50 for human HS5 cells to IC50 for human Jurkat cells
Jurkat [8] = test: Effect on phosphoserine expression in human Jurkat cells at IC50 measured after 48 hrs by Western blot analysis; type: functional, cell-based
Jurkat [9] = test: Induction of apoptosis in human Jurkat cells assessed as viable cells at 0.5 times IC50 measured after 48 hrs by Annexin V-FITC/7AAD staining based flow cytometry (reference value: 85.2%); type: functional
[10] = Selectivity ratio of IC50 for human HCT-116 cells to IC50 for human NAMALVA cells; type: functional
[11] = target: T1, Protein deacetylase HDAC6 (Homo sapiens) (UniProt Q9UBN7); test: Inhibition of HDAC6 in human NAMALVA cells assessed as increase in acetylated alpha-tubulin expression at IC50 measured after 48 hrs by Western blot analysis; type: cell-based
T1 sequence (whole entry): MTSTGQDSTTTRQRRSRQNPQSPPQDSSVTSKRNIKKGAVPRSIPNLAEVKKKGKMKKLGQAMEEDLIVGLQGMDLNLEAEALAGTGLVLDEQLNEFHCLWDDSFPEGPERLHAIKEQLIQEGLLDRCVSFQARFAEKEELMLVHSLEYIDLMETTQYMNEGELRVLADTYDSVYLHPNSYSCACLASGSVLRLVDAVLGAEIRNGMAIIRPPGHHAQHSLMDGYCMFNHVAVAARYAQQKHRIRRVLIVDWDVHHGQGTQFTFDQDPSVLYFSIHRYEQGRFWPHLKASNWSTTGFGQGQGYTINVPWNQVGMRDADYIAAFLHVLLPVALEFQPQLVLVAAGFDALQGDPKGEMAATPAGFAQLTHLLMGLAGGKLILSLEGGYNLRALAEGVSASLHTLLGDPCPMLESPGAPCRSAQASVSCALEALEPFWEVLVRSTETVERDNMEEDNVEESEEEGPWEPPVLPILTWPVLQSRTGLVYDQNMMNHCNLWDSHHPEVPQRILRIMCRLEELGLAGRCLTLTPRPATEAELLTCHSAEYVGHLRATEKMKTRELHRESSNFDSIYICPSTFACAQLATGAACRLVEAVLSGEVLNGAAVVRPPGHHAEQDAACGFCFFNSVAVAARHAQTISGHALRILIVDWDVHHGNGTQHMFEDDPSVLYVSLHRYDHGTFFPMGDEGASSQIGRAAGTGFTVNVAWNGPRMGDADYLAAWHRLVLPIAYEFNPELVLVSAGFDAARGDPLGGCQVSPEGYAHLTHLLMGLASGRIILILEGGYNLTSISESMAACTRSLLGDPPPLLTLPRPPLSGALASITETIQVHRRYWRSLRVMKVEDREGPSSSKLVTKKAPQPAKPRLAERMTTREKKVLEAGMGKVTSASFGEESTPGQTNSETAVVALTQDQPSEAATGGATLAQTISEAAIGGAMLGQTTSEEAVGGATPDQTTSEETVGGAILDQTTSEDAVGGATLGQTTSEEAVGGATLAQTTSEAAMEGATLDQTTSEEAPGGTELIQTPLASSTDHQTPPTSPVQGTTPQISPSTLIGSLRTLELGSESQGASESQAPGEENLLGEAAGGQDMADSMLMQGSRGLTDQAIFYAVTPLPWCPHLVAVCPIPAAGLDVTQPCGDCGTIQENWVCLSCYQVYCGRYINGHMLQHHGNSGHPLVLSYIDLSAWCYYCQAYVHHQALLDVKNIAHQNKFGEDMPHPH

Jurkat [12] = test: Effect on phosphotyrosine expression in human Jurkat cells at IC50 measured after 48 hrs by Western blot analysis; type: functional, cell-based
Jurkat [13] = test: Cytotoxicity against human Jurkat cells assessed as reduction in cell viability MTT assay; type: functional, cell-based; conditions: time 24-72 hrs, TDE = time-dependent effect
Outline: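 Jurkat cells (2 × 10^4/well) in RPMI with 10% FBS and 1% penicillin–streptomycin, exposed 24, 48 and 72 h to compound (0.0032–50 μM); 1% DMSO as negative control. MTT at 0.5 mg/mL final for 3 h, formazan dissolved in 0.1 N HCl/isopropanol. IC50 with 95% confidence intervals from sigmoidal nonlinear regression; mean ± SEM.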

Jurkat [14] = test: Cytotoxicity against human Jurkat cells assessed as reduction in cell proliferation at IC50 measured after 48 hrs by Ki-67 staining based fluorescence assay; type: functional
Outline: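 Ki-67 stained per kit instructions; mean fluorescence intensity by flow cytometry, normalized to untreated cells; at least three independent experiments, ANOVA with Bonferroni post-test.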

HCT-116 = test: Cytotoxicity against human HCT-116 cells assessed as reduction in cell viability measured after 72 hrs by MTT assay; type: functional, cell-based; conditions: HCT-116, 72 h
Jurkat [15] = test: Induction of apoptosis in human Jurkat cells assessed as late apoptotic cells at 0.5 times IC50 measured after 48 hrs by Annexin V-FITC/7AAD staining based flow cytometry (reference value: 6.77%); type: functional
Jurkat [16] = test: Induction of apoptosis in human Jurkat cells assessed as necrotic cells at 0.5 times IC50 measured after 48 hrs by Annexin V-FITC/7AAD staining based flow cytometry (reference value: 0.23%); type: functional
NAMALVA [17] = test: Induction of apoptosis in human NAMALVA cells assessed as necrotic cells at 0.5 times IC50 measured after 48 hrs by Annexin V-FITC/7AAD staining based flow cytometry (reference value: 1.05%); type: functional
NAMALVA [18] = test: Effect on phosphotyrosine expression in human NAMALVA cells at IC50 measured after 48 hrs by Western blot analysis; type: functional, cell-based
[19] = target: T2, Histone deacetylase (Homo sapiens) (UniProt Q13547+O15379+Q9UBN7+Q92769+Q9UQL6+Q8WUI4+Q9BY41+Q96DB2+P56524+Q9UKV0+Q969S8); test: Inhibition of HDAC in human Jurkat cells assessed as increase in gammaH2AX expression at IC50 measured after 48 hrs by Western blot analysis; type: cell-based
NAMALVA [20] = test: Induction of apoptosis in human NAMALVA cells assessed as late apoptotic cells at 0.5 times IC50 measured after 48 hrs by Annexin V-FITC/7AAD staining based flow cytometry (reference value: 3.52%); type: functional
Jurkat [21] = test: Induction of apoptosis in human Jurkat cells assessed as early apoptotic cells at 0.5 times IC50 measured after 48 hrs by Annexin V-FITC/7AAD staining based flow cytometry (reference value: 6.05%); type: functional
NAMALVA [22] = test: Induction of apoptosis in human NAMALVA cells assessed as viable cells at 0.5 times IC50 measured after 48 hrs by Annexin V-FITC/7AAD staining based flow cytometry (reference value: 90.4%); type: functional
[23] = target: T1, Protein deacetylase HDAC6 (Homo sapiens); test: Inhibition of HDAC6 in human Jurkat cells assessed as increase in acetylated alpha-tubulin expression at IC50 measured after 48 hrs by Western blot analysis; type: cell-based
[24] = Selectivity index, ratio of IC50 for human HS5 cells to IC50 for human NAMALVA cells
NAMALVA [25] = test: Effect on phosphoserine expression in human NAMALVA cells at IC50 measured after 48 hrs by Western blot analysis; type: functional, cell-based
NAMALVA [26] = test: Induction of apoptosis in human NAMALVA cells assessed as early apoptotic cells at 0.5 times IC50 measured after 48 hrs by Annexin V-FITC/7AAD staining based flow cytometry (reference value: 5.07%); type: functional
[27] = target: T2, Histone deacetylase (Homo sapiens); test: Inhibition of HDAC in human NAMALVA cells assessed as increase in gammaH2AX expression at IC50 measured after 48 hrs by Western blot analysis; type: cell-based

| SMILES | IC50 (MCF7) | IC50 (Jurkat [1]) | IC50 (Jurkat [2]) | IC50 (Jurkat [3]) | IC50 [4] | IC50 (NAMALVA [5]) | Ratio IC50 [6] | Ratio IC50 [7] | inhibition (Jurkat [8]) | Activity (Jurkat [9]) | Ratio IC50 [10] | inhibition [11] | inhibition (Jurkat [12]) | Activity (Jurkat [13]) | Activity (Jurkat [14]) | IC50 (HCT-116) | Activity (Jurkat [15]) | Activity (Jurkat [16]) | Activity (NAMALVA [17]) | inhibition (NAMALVA [18]) | further results |
| --- | --- | --- | --- | --- | --- | --- | --- | --- | --- | --- | --- | --- | --- | --- | --- | --- | --- | --- | --- | --- | --- |
| COc1cccc2c1C(=O)c1c(O)c3c(c(O)c1C2=O)C[C@@](O)(C(=O)CO)C[C@@H]3O[C@H]1C[C@H](N)[C@H](O)[C@H](C)O1 [DOXORUBICIN] | 1900 nM | 200 nM | 700 nM | 50 nM | 150 nM | 90 nM | – | – | – | – | – | – | – | – | – | – | – | – | – | – | – |
| O=C(/C=C/c1ccc(NC(=O)Nc2ccccc2)cc1)NO | > 50000 nM | 1200 nM | 2700 nM | 160 nM | 1000 nM | 300 nM | 41 | 6 | inactive | 87.4% | 22 | Active | inactive | Tde | Active | 6490 nM | 4.39% | 0.31% | 1.05% | inactive | inhibition [19]: Active; Activity (NAMALVA [20]): 5.2%; Activity (Jurkat [21]): 7.03%; Activity (NAMALVA [22]): 81.4%; inhibition [23]: Active; Ratio IC50 [24]: 3; inhibition (NAMALVA [25]): inactive; Activity (NAMALVA [26]): 12.4%; inhibition [27]: Active |
| O=C(/C=C/c1ccc(NC(=O)Nc2ccc([N+](=O)[O-])cc2)cc1)NO | > 50000 nM | 700 nM | 2700 nM | 90 nM | 3000 nM | 580 nM | 140 | 33 | inactive | 87.1% | 22 | Active | inactive | Tde | Active | 12600 nM | 7.03% | 0.18% | 1.2% | inactive | inhibition [19]: Active; Activity (NAMALVA [20]): 5.89%; Activity (Jurkat [21]): 5.74%; Activity (NAMALVA [22]): 82.8%; inhibition [23]: Active; Ratio IC50 [24]: 5; inhibition (NAMALVA [25]): inactive; Activity (NAMALVA [26]): 10.1%; inhibition [27]: Active |
| COc1ccc(NC(=O)Nc2ccc(CCC(=O)NO)cc2)cc1 | > 50000 nM | – | – | 2800 nM | – | 1990 nM | – | – | – | – | – | – | – | – | – | 31000 nM | – | – | – | – | – |
| O=C(CCc1ccc(NC(=O)Nc2ccc([N+](=O)[O-])cc2)cc1)NO | > 50000 nM | – | – | 810 nM | – | 2500 nM | – | – | – | – | – | – | – | – | – | 6370 nM | – | – | – | – | – |
| COc1ccc(NC(=O)Nc2ccc(C(=O)NO)cc2)cc1 | > 50000 nM | – | – | 8030 nM | – | 4790 nM | – | – | – | – | – | – | – | – | – | 22300 nM | – | – | – | – | – |
